Sampled rows, rich in hits. Any-hit rate of the full collection: about 5.4%.
SKKanGAS inh: SKKanGAS growth inhibition; S. pyogenes SKKanGAS, kanamycin growth, BacTiter-Glo, 6 h; inhibition, % at 7.5 µM; actives 1.3% (n = 300,000); AID 1662;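 active = mean replicate score, as percent of positive control median, at least 50; inconclusive = mean below 50 but one replicate at or above 50; inactive = mean and every replicate below 50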;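 also: strain carries kanamycin resistance gene driven by streptokinase promoter and grows in 40 µg/ml kanamycin; loss of luminescence reflects streptokinase promoter inhibition or plain growth inhibition; 0% = median of DMSO wells and 100% = positive control at its reference dose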
T cruzi repl: blocks replication of Trypanosoma cruzi; AID 1885; T. cruzi beta-gal in NIH3T3, luminescence, 90 h; actives 1.4% (n = 300,000); inhibition, % (no concentration beside the values);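 active = mean inhibition across valid replicates above about 55%, limit read from the data; inconclusive = mean below that limit but half or more replicates reach it; inactive = mean below it, under half of replicates reach it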;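 also: signal also drops with host cell toxicity which is not excluded here; 0% = plate median of DMSO wells and 100% = zero luminescence signal; higher percent means less beta-gal luminescence so fewer parasites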
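System – NIH/3T3 host cells with β-galactosidase reporter T. cruzi · Doses – single 50 nL compound addition per well in DMSO · Reagent – 5000 T. cruzi trypomastigotes/well · Medium – Low-serum DMEM with 2% FBS · Timing – ≥90 h infection period, 3 h prior cell attachment · Evaluation – parasite load inhibition, % · Technique – GalScreen luminescence, 60 min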
aSyn UTR inh: 5' untranslated region of α-synuclein, MLPCN primary screen. alpha-synuclein 5'UTR reporter, inhibitor activity. inhibition, % (tested at 7.5 µM). actives 0.82% (n = 300,000). AID 1813; in the data active = inhibition above about 60%; inconclusive = no clear call, values can overlap the other calls;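 also: H4 neuroglioblastoma cells stably carrying SNCA 5'UTR luciferase fusion; 0% = DMSO wells and 100% = positive control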
CSC inhib: cancer stem cell inhibition | cancer stem cell-like cells viability, luminescence | inhibition, % at 7.5 µM | actives 1.1% (n = 300,000) | AID 2717; in the data active = inhibition above about 75%; inconclusive = no clear call, values can overlap the other calls; tested in HMLE shEcad cells
Mdm2-MdmX inh: inhibitors of human Mdm2/MdmX interaction; O15151+Q00987; SaOS-2 split-luciferase Mdm2/MdmX complementation, luminescence; inhibition, % at 8 µM; actives 3% (n = 330,000); AID 485346;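 active = inhibition of at least 50% at 8 µM in the primary screen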
Mdm2-MdmX conf: confirmation of human Mdm2/MdmX interaction inhibitors | actives 55% (n = 10,000) | inhibition, % at 8 µM | shares compounds with Mdm2-MdmX inh | AID 489028 | Mdm2-MdmX binding, luminescent assay; in the data active = inhibition above about 40%
Full FLuc ctr: counter-screen for Mdm2/MdmX inhibitors: full-length luciferase; SaOS-2 full-length luciferase counterscreen, luminescence; shares compounds with Mdm2-MdmX inh; actives 77% (n = 6,200); inhibition, % at 8 µM;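 active = mean inhibition at 8 µM reaching about 37%, which flags the compound as non-specific, limit read from the data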;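 also: p53-null SaOS-2 cells with luciferase driven by a doxycycline-inducible promoter; compound on cells about two nights before reading with doxycycline added after day one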
* = called active by the depositor; ? = inconclusive; / = no result given; ! = not confirmed by another sample.

SMILES	SKKanGAS inh	T cruzi repl	aSyn UTR inh	CSC inhib	Mdm2-MdmX inh	Mdm2-MdmX conf	Full FLuc ctr
CC(C)(C)n1nnnc1C(c1ccccn1)N(Cc1ccccc1)Cc1ccc(Cl)cc1 (stereo not given)	11	40	27	-17	60*	8	/
Cc1ccc(SCc2cn3c(C)csc3n2)cc1	6	14	19	-6	-62	/	/
COc1cc(-c2noc(C)c2C#Cc2ccc(N)cc2)cc(OC)c1OC	2	33	88*	108*	89*	70*	89*
O=C1/C(=C/c2ccc(Cl)cc2)SC(=S)N1CCC(=O)N1CCCCC1CCO (stereo not given)	-6	-6	-32	15	25	/	/
Cc1ccccc1C1C(C#N)=C2NC(=O)c3c(sc4c3CCCCC4)N2C2=C1C(=O)CC(C)(C)C2 (stereo not given)	18	-8	-9	15	82*	63*	38*
Cc1ccc2[nH]c(=O)c3cc(C(=O)N(C)c4ccc(C)c(C)c4)sc3c2c1	9	35	28	27	65*	40*	67*
COC(=O)Cc1sc(-c2ccccn2)nc1-c1ccccc1	-9	1	-7	-6	-14	/	/
Cc1cc(C)n(-c2nc(N(c3ccccc3)c3ccccc3)nc(-n3nc(C)cc3C)n2)n1	108*	17	?	-15	100*	100*	58*
CCC1CCCCN1CCCNC(=O)c1cc2c(=O)oc3ccc(C)cc3c2s1 (stereo not given)	-2	36	9	13	54*	3	/
Cc1ccc2c(c1)[C@H]1[C@H](CO2)[C@H](c2ccccc2)[C@]2(C)C(=O)Nc3ccc(Cl)cc3C(=O)N12	/	/	/	37	35	/	/
COCC(=O)Nc1cc(C)c2c(=O)oc3ccccc3c2n1	-6	3	-48	-2	-3	/	/
O=C(c1ccccc1)c1nc[nH]c1C(=O)Nc1ccccc1	12	4	-91	18	50*	30	65*
Cc1ccc2nsnc2c1NC(=O)c1ccc(-c2cc(Cl)ccc2Cl)o1	1	19	54	-18	60*	23	/
Cc1ccn2c(=O)nc(SCC(=O)Nc3ccc4c(c3)OCCO4)nc2c1	-5	-7	-17	11	36	/	/
CCSc1nc(N2CCOCC2)c2c(c1C#N)CC(C)(C)N(C)C2	1	30	20	5	2	/	/
CCOc1ccc2ncc(C(=O)c3ccc(OC)cc3)c(N3CCN(CC)CC3)c2c1	-4	11	9	-11	-1	/	/
CC(C)Sc1nc2c(cnn2-c2ccccc2)c(=O)[nH]1	2	1	22	1	-3	/	/
Cc1ccc(Cl)cc1N1CCN(C(=O)c2noc(C(C)C)c2[N+](=O)[O-])CC1	4	-19	-24	8	68*	64*	37*
CCC1CCc2sc(C(=O)NCC(c3ccc(OC)cc3)N3CCCC3)cc2C1 (stereo not given)	0	66*	-19	-1	50*	31	/
CCN(CC)CCN1C(=O)C2C(C(=O)Nc3cc(C)cc(C)c3)C3C=CC2(O3)C1C(=O)NC1CCCCC1 (stereo not given)	1	-2	-6	-47	-8	/	/
COc1ccccc1-n1c(C)cc(C=O)c1C	5	13	-10	-5	10	/	/
N/C(=N\OC(=O)COc1ccccc1)c1cccnc1	0	-2	-113	2	-23	/	/
CCN1C(=O)[C@H]2[C@H]3CN=C(SCc4ccccc4)N3[C@@](C)(C(=O)OC)[C@H]2C1=O	/	/	/	/	-5	/	/
CCN(CC)S(=O)(=O)c1ccc(NC(=O)COC(=O)CNC(=O)C2CCCCC2)cc1	/	/	/	/	22	/	/
Cc1ccc(C(=O)Nn2cnnc2)cc1Cl	-3	-2	-20	-6	6	/	/
SMILES	SKKanGAS inh	T cruzi repl	aSyn UTR inh	CSC inhib	Mdm2-MdmX inh	Mdm2-MdmX conf	Full FLuc ctr
Cc1onc(C(=O)N2CCN(Cc3ccccc3)CC2)c1[N+](=O)[O-]	7	-5	-26	-14	21	/	/
CCc1ccc(-n2c(SCC(=O)Nc3ccc(C(=O)O)cc3)nnc2-c2ccncc2)cc1	-2	3	-5	-9	11	/	/
CCOC(=O)c1c(C)[nH]c(C(=O)COC(=O)c2ccccc2NC(=O)c2ccco2)c1C	10	8	-3	-4	63*	16	/
CCn1c(N2CCN(S(=O)(=O)c3ccccc3)CC2)nc2ccccc21	-1	7	26	-1	-5	/	/
COc1cc(/C=C2\SC(=Nc3ccccc3)NC2=O)cc(Cl)c1O	27	12	21	27	33	/	/
CN(CC(=O)Nc1ccc(Cl)c(C(F)(F)F)c1)C(=O)C1CC(=O)N(CCc2ccccc2)C1 (stereo not given)	/	/	/	/	51*	42*	61*
COc1ccc(-c2cc(C(F)F)n3ncc(C(=O)N4CCc5ccccc54)c3n2)cc1	7	-8	?	61	67*	56*	73*
O=S(=O)(c1cnc[nH]1)N1CCN(C(c2ccc(F)cc2)c2ccc(F)cc2)CC1	-3	0	-15	0	4	/	/
COc1ccc(C)cc1NS(=O)(=O)c1ccc(-c2cnc(C3CC3)o2)cc1	5	9	102*	/	83*	52*	111*
COc1ccc(NC(=O)c2cnn(-c3ccccc3)c2C)cc1	3	-8	-62	25	-97	/	/
O=C(Nc1ccccc1)c1ccsc1	3	-8	-27	-2	9	/	/
CCOc1ccc(Br)cc1S(=O)(=O)Nc1cccc(S(=O)(=O)Nc2ccccc2C(=O)O)c1	/	/	/	3	3	/	/
Cc1ccc2c(c1)C(=O)C(=O)N2Cc1ccc(Br)cc1	/	/	/	/	66*	63*	74*
Cc1[nH]n(C2=NCCS2)c(=O)c1N=Nc1cccc(C(F)(F)F)c1	83*	60*	67*	50	56*	56*	36*
CCN(CC)CC(C)OC(=O)c1ccccc1Cl (stereo not given)	-6	-13	19	-3	-11	/	/
COc1cc(C(=O)Oc2c(CN3CCOCC3)cc(Cl)c3cccnc23)cc(OC)c1OC	0	30	78*	20	65*	46*	39*
CNCCOc1ccccc1OC(C)C	0	5	-9	-7	-2	/	/
O=C(Cn1cnc2c(nnn2Cc2ccc(F)cc2)c1=O)Nc1ccc2c(c1)OCCO2	-9	-18	5	-9	71*	21	/
CCOC(=O)N1CCN(C(=O)/C(=C\c2ccc(SC)cc2)NC(=O)c2ccccc2)CC1	7	-2	4	-6	10	/	/
Cc1ccc(-c2nn(CC(=O)NCc3cc(-c4nn(C)c(=O)c5ccccc45)ccc3C)c(=O)c3ccccc23)cc1	36	-10	114*	-5	97*	20	/
Cc1ccc2oc(/N=C(\N)NC(=O)C(C)(C)C)nc2c1	0	-43	96*	-3	87*	94*	32
O=C(Cc1ccccc1)Nc1ccc2oc(=O)ccc2c1	-8	-13	-2	/	2	/	/
COc1ccc(C(=O)/C(=C/O)N=Nc2ccc(F)cc2)cc1	13	4	-64	53	-14	/	/
COc1cccc(NC(=O)CN(C)C(=O)c2cc(-c3cccc(Br)c3)nc3ccccc23)c1	1	38	7	36	70*	36	/
